The values below come from ChEMBL document CHEMBL1129484, “Selectively cytotoxic diterpenes from Euphorbia poisonii” (J Med Chem, 1996).

In brackets after ≈: the same amount, converted by molar mass.

One data set deals with A549. The data set is described as follows: Cytotoxicity on lung carcinoma (A-549) cell line. It is filed as functional. Particulars: Homo sapiens, read-out: ED50 (the source's name). In a few lines: (§1)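 Human solid tumour cell line panel tested at the Purdue Cancer Center with a 7-day MTT viability assay under standard protocols. Cell lines were A-549 lung, MCF-7 breast, HT-29 colon, A-498 kidney, PC-3 prostate and PACA-2 pancreatic. Adriamycin served as positive control.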

In the next data set the test system is A498. Briefly: Cytotoxicity on kidney carcinoma (A-498) cell line. Type of data set: functional. Particulars: Homo sapiens, read-out: ED50 (the source's name). In a few lines: as §1
The subject of another data set is HT-29. Briefly: Cytotoxicity on adenocarcinoma (HT-29 colon) cell line. Particulars: Homo sapiens, read-out: ED50 (the source's name). It is filed as functional. In a few lines: as §1
The subject of a further data set is MCF7. Briefly: Cytotoxicity on breast carcinoma (MCF-7) cell line. Particulars: Homo sapiens, read-out: ED50 (the source's name). It is filed as functional. In a few lines: as §1
In another data set the test system is MIA PaCa-2. The data set is described as follows: Cytotoxicity on pancreatic carcinoma (PACA-2) cell line. Type of data set: functional. Particulars: Homo sapiens, read-out: ED50 (the source's name). In a few lines:
as §1

For a further data set, the system named is PC-3. Briefly: Cytotoxicity on prostate adenocarcinoma (PC-3) cell line. Type of data set: functional. The conditions noted are these: Homo sapiens, read-out: ED50 (the source's name). A digest of the protocol: as §1
Data set [1] can be described thus: Lethal concentration against Brine Shrimp. The conditions noted are these: artemia, in vivo. It is filed as organism-based. A digest of the protocol:
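Brine shrimp lethality test run by a standard protocol on partitioned fractions, pooled chromatographic fractions and isolated compounds. LC50 values were determined and expressed in µg/mL.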

Regarding `C=C(C)[C@]12C[C@@H](C)[C@@]34OC(Cc5ccccc5)(O[C@@H]1C3C=C(CO)C[C@]1(O)C(=O)C(C)=CC41)O2` (some centres undefined), the EC50 amounted to 5.41 mg/L (≈ 11.6 µM) in the data set with A549; 1.97 mg/L (≈ 4.24 µM) in the data set with A498; 7.41 mg/L (≈ 16 µM) in the data set with HT-29; 30.9 mg/L (≈ 66.5 µM) with MCF7; 3.55 mg/L (≈ 7.64 µM) with MIA PaCa-2; 4.56 mg/L (≈ 9.82 µM) with PC-3.

`CC(=O)OCC1=C[C@H]2[C@@H]3C(C)(C)[C@]3(OC(=O)Cc3ccccc3)C[C@@H](C)[C@]2(O)C2C=C(C)C(=O)[C@@]2(O)C1` (some centres undefined): the EC50 with A549 came to 26.1 mg/L (≈ 51.2 µM); in the data set with A498, 1.59 mg/L (≈ 3.13 µM); with HT-29 it was 29.5 mg/L (≈ 57.9 µM); in the data set on MCF7, 41.3 mg/L (≈ 81.1 µM); in the data set on MIA PaCa-2, 26.9 mg/L (≈ 52.9 µM); in the data set on PC-3 it was 35.1 mg/L (≈ 69 µM). Further, the LC50 in data set [1] worked out at 12 mg/L (≈ 23.7 µM).

For the compound `C/C=C(/C)C(=O)O[C@@]12C[C@@H](C)[C@]3(O)C4C=C(C)C(=O)[C@@]4(O)CC(CO)=C[C@H]3[C@@H]1C2(C)C` (some centres undefined), the EC50 with A549 is 11.6 mg/L (≈ 26.9 µM); in the data set with A498, 46 mg/L (≈ 107 µM); in the data set on HT-29, 26.5 mg/L (≈ 61.6 µM); with MCF7, 69.9 mg/L (≈ 162 µM); in the data set with MIA PaCa-2, 37.2 mg/L (≈ 86.5 µM); with PC-3 it was 17.9 mg/L (≈ 41.6 µM). For the same compound, the LC50 in data set [1] is 115 mg/L (≈ 266 µM).

Consider `C/C=C(/C)C(=O)O[C@@]12C[C@@H](C)[C@]3(O)C4C=C(C)C(=O)[C@@]4(O)CC(COC(C)=O)=C[C@H]3[C@@H]1C2(C)C` (some centres undefined), for which the EC50 in the data set with A549 amounted to 18.9 mg/L (≈ 40 µM); in the data set on A498, 2.18 mg/L (≈ 4.61 µM); with HT-29, 30.8 mg/L (≈ 65.1 µM); in the data set with MCF7 it was 41.8 mg/L (≈ 88.4 µM); with MIA PaCa-2 it was 30.3 mg/L (≈ 64.2 µM); in the data set on PC-3, 27.7 mg/L (≈ 58.6 µM). Moreover, in data set [1], the LC50 came out at 191 mg/L (≈ 404 µM).

Turning to `COc1cccc2c1C(=O)c1c(O)c3c(c(O)c1C2=O)C[C@@](O)(C(=O)CO)C[C@@H]3O[C@H]1C[C@H](N)[C@H](O)[C@H](C)O1` [DOXORUBICIN], the EC50 with A498 turned out to be 1.87 mg/L (≈ 3.44 µM); in the data set on MIA PaCa-2, 1.63 mg/L (≈ 3 µM).

`CC1=CC2[C@@]3(O)[C@H](C)C[C@]4(OC(=O)CCCCCCC[C@H]5C[C@@H]5C)[C@H]([C@@H]3C(C)=C(CO)C[C@]2(O)C1=O)C4(C)C` (some centres undefined): the EC50 with A549 was found to be 2.85 mg/L (≈ 5.25 µM); with MIA PaCa-2, 1.92 mg/L (≈ 3.54 µM); in the data set with PC-3, 2.44 mg/L (≈ 4.5 µM).

Consider `C=C(C)[C@]12C[C@@H](C)[C@@]34OC(Cc5ccccc5)(O[C@@H]1[C@@H]3C=C(COC(=O)Cc1ccc(O)c(OC)c1)C[C@]1(O)C(=O)C(C)=CC41)O2` (some centres undefined), for which the EC50 in the data set with A549 came out at 1.12 mg/L (≈ 1.78 µM); in the data set with A498, 1.08 mg/L (≈ 1.72 µM); in the data set with HT-29 it was 3 mg/L (≈ 4.77 µM); with MCF7, 4.29 mg/L (≈ 6.82 µM); in the data set with MIA PaCa-2, 2.44 mg/L (≈ 3.88 µM); in the data set with PC-3, 2.9 mg/L (≈ 4.61 µM). Moreover, in data set [1], the LC50 came to 281 mg/L (≈ 447 µM).
